Tests used:
[1] = Antiproliferative activity against NHBE cells incubated for 72 hrs by MTT assay; type: ADME, cell-based; conditions: Homo sapiens
[2] = biological target: Epidermal growth factor receptor (Homo sapiens, UniProt P00533, L858R/T790M); assay: biochemical; type: cell-based, Sf9
NCI-H1975 [3] = assay: Antiproliferative activity against human NCI-H1975 cells incubated for 72 hrs by MTT assay; type: functional, cell-based; conditions: NCI-H1975, 72 h
HCC827 = assay: Antiproliferative activity against human HCC827 cells incubated for 72 hrs by MTT assay; type: functional, cell-based; conditions: HCC827, 72 h
[4] = biological target: T1, Epidermal growth factor receptor (Homo sapiens, UniProt P00533); type: cell-based, Sf9
A549 = assay: Antiproliferative activity against human A549 cells incubated for 72 hrs by MTT assay; type: functional, cell-based; conditions: A549, 72 h
A-431 = assay: Antiproliferative activity against human A431 cells incubated for 72 hrs by MTT assay; type: functional, cell-based; conditions: A-431, 72 h
NCI-H1975 [5] = assay: Antitumor activity against human NCI-H1975 cells xenografted in STOCK-Foxn1nu/Nju nude mouse assessed as inhibition of tumor growth at 20 mg/kg/day, po qd for 14 days relative to untreated control; type: functional; conditions: 336 h, read-out: TGI
Procedure, shortened: (§1)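 Female/male unstated; 5–6-week-old nude mice (20–25 g) implanted subcutaneously in the right oxter with 3×10⁶ H1975 cells in 0.1 mL PBS. After 3 days, mice were randomised into groups and dosed orally once daily for 14 days at 10, 20 or 50 mg/kg; controls received oral 25% PEG-400. Tumour volume was taken as A×B²/2. Body weight and mortality were monitored. Tumours were weighed at sacrifice. n = 5.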

NCI-H1975 [6] = assay: Antitumor activity against human NCI-H1975 cells xenografted in STOCK-Foxn1nu/Nju nude mouse assessed as inhibition of tumor growth at 50 mg/kg/day, po qd for 14 days relative to untreated control; type: functional; conditions: 336 h, read-out: TGI
Procedure, shortened: (§2)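 Nude mice (STOCK-Foxn1nu/Nju, 5–6 weeks, 20–25 g) were given s.c. 3×10⁶ H1975 cells in 0.1 mL PBS in the right oxter. Dosing began three days after implant, with random allocation to groups. Doses were 10, 20 or 50 mg/kg, oral, once daily for 14 days; vehicle controls got oral 25% PEG-400. Tumor volume was taken as A×B²/2 from perpendicular diameters. Tumors were excised and weighed at the end. n = 5, mean ±SD.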

[7] = tested on: Epidermal growth factor receptor (Homo sapiens), P00533 [L858R,T790M]; assay: Inhibition of EGFR L858R/T790M mutant phosphorylation in human NCI-H1975 cells at 0.2 to 5 uM by Western blotting assay; type: cell-based
Procedure, shortened: (§3)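 H1975 and A431 cells were treated and then lysed. Lysates were cleared at 12,000 g, 15 min, 4 °C. 50 µg protein was run on 8–12% SDS-PAGE and transferred to PVDF. Membranes were blocked in 5% skim milk, then probed for EGFR, p-EGFR, AKT, p-AKT, ERK, p-ERK and actin. Detection was by ECL. Band IOD was normalized to actin.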

NCI-H1975 [8] = assay: Antitumor activity against human NCI-H1975 cells xenografted in STOCK-Foxn1nu/Nju nude mouse assessed as inhibition of tumor growth at 10 to 50 mg/kg/day, po qd for 14 days relative to untreated control; type: functional, organism-based; procedure, shortened: as §2
[9] = tested on: Epidermal growth factor receptor (Homo sapiens), P00533 [L858R,T790M]; assay: Inhibition of EGFR L858R/T790M mutant phosphorylation in human NCI-H1975 cells assessed as reduction in ERK phosphorylation at 0.2 to 5 uM by Western blotting assay; type: cell-based; procedure, shortened: as §3
Mus musculus [10] = assay: Toxicity in human NCI-H1975 cells xenografted STOCK-Foxn1nu/Nju nude mouse assessed as body weight loss 10 to 50 mg/kg/day, po qd for 14 days relative to untreated control; type: organism-based; conditions: in vivo, 336 h
Procedure, shortened: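 Body weight was tracked over 14 days of once-daily oral dosing at 10, 20 or 50 mg/kg, against 25% PEG-400 vehicle. Mice were nude (STOCK-Foxn1nu/Nju, 5–6 weeks, 20–25 g) carrying s.c. H1975 xenografts (3×10⁶ cells in PBS). Dosing started three days after implant. n = 5, mean ±SD.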

[11] = tested on: Epidermal growth factor receptor (Homo sapiens), P00533 [L858R,T790M]; assay: Inhibition of EGFR L858R/T790M mutant phosphorylation in human NCI-H1975 cells at 5 uM by Western blotting assay; type: cell-based; procedure, shortened: as §3
[12] = biological target: T1, Epidermal growth factor receptor; assay: Inhibition of wild type EGFR phosphorylation in human A431 cells at 0.2 to 5 uM by Western blotting assay; type: cell-based; procedure, shortened: as §3
Mus musculus [13] = assay: Toxicity in human NCI-H1975 cells xenografted STOCK-Foxn1nu/Nju nude mouse assessed as mouse mortality 10 to 50 mg/kg/day, po qd for 14 days relative to untreated control; type: organism-based; conditions: in vivo, 336 h; procedure, shortened: as §1
[14] = tested on: Epidermal growth factor receptor (Homo sapiens), P00533 [L858R,T790M]; assay: Inhibition of EGFR L858R/T790M mutant phosphorylation in human NCI-H1975 cells assessed as reduction in AKT phosphorylation at 0.2 to 5 uM by Western blotting assay; type: cell-based; procedure, shortened: as §3
Mus musculus [15] = assay: Toxicity in human NCI-H1975 cells xenografted STOCK-Foxn1nu/Nju nude mouse assessed as drug tolerability 10 to 50 mg/kg/day, po qd for 14 days relative to untreated control; type: organism-based; conditions: in vivo, 336 h; procedure, shortened: as §1
[16] = biological target: T1, Epidermal growth factor receptor; assay: Inhibition of wild type EGFR phosphorylation in human A431 cells assessed as reduction in ERK phosphorylation at 0.2 to 5 uM by Western blotting assay; type: cell-based; procedure, shortened: as §3
NCI-H1975 [17] = assay: Antitumor activity against human NCI-H1975 cells xenografted in STOCK-Foxn1nu/Nju nude mouse assessed as inhibition of tumor growth at 10 mg/kg/day, po qd for 14 days relative to untreated control; type: functional; conditions: 336 h, read-out: TGI; procedure, shortened: as §2
[18] = biological target: T1, Epidermal growth factor receptor; assay: Inhibition of wild type EGFR phosphorylation in human A431 cells assessed as reduction in AKT phosphorylation at 0.2 to 5 uM by Western blotting assay; type: cell-based; procedure, shortened: as §3

Sequence of Epidermal growth factor receptor (Homo sapiens, UniProt P00533, L858R/T790M) (P00533 25-1210 T790M/L858R limits assumed): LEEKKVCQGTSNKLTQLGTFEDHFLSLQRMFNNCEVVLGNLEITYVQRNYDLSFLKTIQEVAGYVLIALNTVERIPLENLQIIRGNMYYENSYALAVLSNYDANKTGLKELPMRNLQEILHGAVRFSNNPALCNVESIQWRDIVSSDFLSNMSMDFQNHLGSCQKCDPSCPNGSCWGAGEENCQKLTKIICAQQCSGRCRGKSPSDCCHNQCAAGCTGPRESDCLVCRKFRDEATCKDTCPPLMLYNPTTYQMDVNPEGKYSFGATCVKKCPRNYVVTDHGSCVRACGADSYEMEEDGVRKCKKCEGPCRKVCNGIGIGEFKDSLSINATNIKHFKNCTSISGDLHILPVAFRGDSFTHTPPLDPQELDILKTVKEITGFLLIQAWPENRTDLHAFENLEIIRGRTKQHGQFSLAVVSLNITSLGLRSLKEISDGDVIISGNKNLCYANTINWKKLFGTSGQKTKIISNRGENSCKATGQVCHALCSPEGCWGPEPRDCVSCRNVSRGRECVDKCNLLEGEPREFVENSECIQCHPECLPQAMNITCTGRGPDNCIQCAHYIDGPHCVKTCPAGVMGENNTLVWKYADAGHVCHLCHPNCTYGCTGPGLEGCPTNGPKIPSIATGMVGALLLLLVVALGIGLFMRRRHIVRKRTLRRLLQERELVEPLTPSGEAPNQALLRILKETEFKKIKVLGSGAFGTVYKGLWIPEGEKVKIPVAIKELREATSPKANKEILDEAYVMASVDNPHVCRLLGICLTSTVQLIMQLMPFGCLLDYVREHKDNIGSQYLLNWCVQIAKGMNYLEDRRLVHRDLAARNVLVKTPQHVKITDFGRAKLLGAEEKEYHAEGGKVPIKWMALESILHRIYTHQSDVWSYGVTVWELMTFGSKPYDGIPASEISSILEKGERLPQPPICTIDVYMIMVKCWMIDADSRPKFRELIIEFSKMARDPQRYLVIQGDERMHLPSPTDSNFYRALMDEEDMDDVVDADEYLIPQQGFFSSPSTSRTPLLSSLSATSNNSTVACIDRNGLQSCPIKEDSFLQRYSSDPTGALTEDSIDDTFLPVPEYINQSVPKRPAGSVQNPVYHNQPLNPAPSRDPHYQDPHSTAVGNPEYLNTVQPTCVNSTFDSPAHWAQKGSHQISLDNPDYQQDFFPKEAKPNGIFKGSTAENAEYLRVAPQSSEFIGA
T1 sequence (P00533 whole entry): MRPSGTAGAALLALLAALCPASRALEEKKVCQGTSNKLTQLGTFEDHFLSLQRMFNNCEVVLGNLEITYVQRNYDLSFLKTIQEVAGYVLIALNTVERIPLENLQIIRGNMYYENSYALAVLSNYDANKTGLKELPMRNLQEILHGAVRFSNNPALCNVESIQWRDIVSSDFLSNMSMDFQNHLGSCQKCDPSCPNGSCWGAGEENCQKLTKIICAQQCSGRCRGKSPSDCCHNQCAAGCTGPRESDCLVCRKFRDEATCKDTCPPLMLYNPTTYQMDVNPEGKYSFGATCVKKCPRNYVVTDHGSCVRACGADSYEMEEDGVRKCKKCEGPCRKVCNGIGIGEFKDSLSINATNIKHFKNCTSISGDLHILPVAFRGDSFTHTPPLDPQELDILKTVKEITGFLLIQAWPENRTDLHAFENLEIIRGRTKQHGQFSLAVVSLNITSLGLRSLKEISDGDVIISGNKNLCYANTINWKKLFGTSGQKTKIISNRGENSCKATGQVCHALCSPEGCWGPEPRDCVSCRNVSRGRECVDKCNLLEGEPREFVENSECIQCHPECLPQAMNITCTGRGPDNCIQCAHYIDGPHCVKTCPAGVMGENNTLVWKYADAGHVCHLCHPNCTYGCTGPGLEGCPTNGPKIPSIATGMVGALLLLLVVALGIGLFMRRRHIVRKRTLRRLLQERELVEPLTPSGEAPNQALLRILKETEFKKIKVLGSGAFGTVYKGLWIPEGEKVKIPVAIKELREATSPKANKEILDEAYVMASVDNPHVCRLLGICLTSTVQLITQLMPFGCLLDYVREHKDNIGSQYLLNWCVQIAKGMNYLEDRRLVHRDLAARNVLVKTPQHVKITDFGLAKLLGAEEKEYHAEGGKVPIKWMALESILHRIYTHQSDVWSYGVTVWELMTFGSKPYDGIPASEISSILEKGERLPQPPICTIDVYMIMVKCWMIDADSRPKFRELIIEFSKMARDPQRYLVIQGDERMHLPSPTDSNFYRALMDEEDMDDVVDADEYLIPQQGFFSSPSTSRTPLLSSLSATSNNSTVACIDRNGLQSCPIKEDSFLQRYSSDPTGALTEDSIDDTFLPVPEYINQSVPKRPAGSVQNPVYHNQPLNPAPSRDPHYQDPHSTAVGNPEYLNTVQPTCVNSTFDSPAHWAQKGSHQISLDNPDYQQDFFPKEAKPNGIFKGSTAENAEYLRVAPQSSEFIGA
Sequence of Epidermal growth factor receptor (Homo sapiens), P00533 [L858R,T790M] (P00533 whole entry T790M/L858R, looked up): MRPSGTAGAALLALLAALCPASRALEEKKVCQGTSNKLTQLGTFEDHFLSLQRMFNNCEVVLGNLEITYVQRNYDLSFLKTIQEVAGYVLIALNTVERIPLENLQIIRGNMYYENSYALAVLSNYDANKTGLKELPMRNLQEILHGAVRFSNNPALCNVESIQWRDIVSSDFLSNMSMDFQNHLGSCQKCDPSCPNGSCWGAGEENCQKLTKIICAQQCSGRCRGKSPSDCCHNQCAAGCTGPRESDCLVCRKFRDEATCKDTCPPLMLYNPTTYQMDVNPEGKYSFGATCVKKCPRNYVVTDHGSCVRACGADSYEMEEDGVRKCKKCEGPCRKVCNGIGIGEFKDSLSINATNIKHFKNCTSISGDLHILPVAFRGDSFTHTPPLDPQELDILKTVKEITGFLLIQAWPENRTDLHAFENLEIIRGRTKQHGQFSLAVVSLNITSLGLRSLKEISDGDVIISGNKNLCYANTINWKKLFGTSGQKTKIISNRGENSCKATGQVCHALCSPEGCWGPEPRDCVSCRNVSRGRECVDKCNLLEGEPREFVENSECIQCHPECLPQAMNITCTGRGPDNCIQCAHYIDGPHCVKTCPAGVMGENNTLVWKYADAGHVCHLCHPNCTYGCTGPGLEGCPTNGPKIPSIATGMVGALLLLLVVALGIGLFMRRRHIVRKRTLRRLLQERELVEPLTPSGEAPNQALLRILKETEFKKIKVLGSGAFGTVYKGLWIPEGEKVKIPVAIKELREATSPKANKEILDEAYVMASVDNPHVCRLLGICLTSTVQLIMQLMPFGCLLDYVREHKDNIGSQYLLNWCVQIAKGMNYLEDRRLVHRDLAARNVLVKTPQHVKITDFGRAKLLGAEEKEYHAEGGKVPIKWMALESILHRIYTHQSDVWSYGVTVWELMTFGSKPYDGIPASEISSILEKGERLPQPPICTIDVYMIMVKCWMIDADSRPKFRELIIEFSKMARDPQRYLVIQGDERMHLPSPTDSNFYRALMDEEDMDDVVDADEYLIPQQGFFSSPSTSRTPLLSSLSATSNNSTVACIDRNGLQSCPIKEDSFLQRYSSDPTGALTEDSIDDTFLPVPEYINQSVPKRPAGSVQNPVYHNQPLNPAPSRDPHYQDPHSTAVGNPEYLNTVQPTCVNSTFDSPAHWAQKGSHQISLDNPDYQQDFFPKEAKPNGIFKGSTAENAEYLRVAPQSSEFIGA

Row | SMILES | IC50 [1] | IC50 [2] | IC50 (NCI-H1975 [3]) | IC50 (HCC827) | IC50 [4] | IC50 (A549) | IC50 (A-431) | further results
1 | C=CC(=O)Nc1ccccc1Nc1nc(Nc2ccc(OCCCN3CCOCC3)cc2)ncc1Cl | > 40 µM | 21.5 nM | 217 nM | 587 nM | 767 nM | 4.74 µM | 584 nM | 
2 | C=CC(=O)Nc1cccc(Nc2nc(Nc3ccc(OCCN4CCOCC4)cc3)ncc2Cl)c1 | 31.5 µM | 94.7 nM | 215 nM | 43 nM | 961 nM | 5.71 µM | 385 nM | 
3 | C=CC(=O)Nc1cc(Nc2nccc(-c3cn(C)c4ccccc34)n2)c(OC)cc1N(C)CCN(C)C [OSIMERTINIB] |  |  |  |  |  |  |  | inhibition in vivo at 20 mg/kg/day (NCI-H1975 [5]): 98.8%
4 | C=CC(=O)Nc1cccc(Nc2nc(Nc3ccc(CN4CCOCC4)cc3OC)ncc2Cl)c1 | 28.8 µM | 17 nM | 287 nM | 52 nM | > 500 nM | 16.6 µM | 2060 nM | 
5 | C=CC(=O)Nc1cccc(Nc2nc(Nc3ccc(N4CCN(C(C)=O)CC4)cc3OC)ncc2C(F)(F)F)c1 [ROCILETINIB] | > 40 µM |  | 299 nM | 31 nM |  | 3.24 µM |  | inhibition in vivo at 50 mg/kg/day (NCI-H1975 [6]): 70.2%
6 | C=CC(=O)Nc1cccc(Oc2nc(Nc3ccc(CC(=O)N4CCOCC4)cc3)ncc2Cl)c1 | > 40 µM | 101 nM | 296 nM | 48 nM | 996 nM | 2.94 µM | 2190 nM | 
7 | C=CC(=O)Nc1cccc(Nc2nc(Nc3ccc(OCCN4CCOCC4)c(Cl)c3)ncc2Cl)c1 | 22.4 µM | > 100 nM | 500 nM | 57 nM | > 1000 nM | 14 µM | 870 nM | 
8 | C=CC(=O)Nc1ccccc1Nc1nc(Nc2ccc(OCC(=O)N3CCOCC3)cc2)ncc1Cl | 39.5 µM | 24.8 nM | 132 nM | 418 nM | 143 nM | 2.65 µM | 42 nM | 
9 | C=CC(=O)Nc1ccccc1Nc1nc(Nc2ccc(NC(=O)CN3CCOCC3)cc2)ncc1Cl | 21.6 µM | 21.7 nM | 128 nM | 491 nM | 592 nM | 5.11 µM | 104 nM | 
10 | C=CC(=O)Nc1cccc(Nc2nc(Nc3ccc(CN4CCOCC4)cc3)ncc2F)c1 | 22.7 µM | 80.8 nM | 609 nM | 41 nM | 500 nM | 4.46 µM | 444 nM | 
11 | C=CC(=O)Nc1cccc(Nc2nc(Nc3ccc(CC(=O)N4CCOCC4)cc3)ncc2Cl)c1 | 22 µM | 96.6 nM | 256 nM | 58 nM | < 500 nM | 1.66 µM | 760 nM | 
12 | C=CC(=O)Nc1cccc(Nc2nc(Nc3ccc(CN4CCOCC4)cc3)ncc2Cl)c1 | > 40 µM |  | 37 nM | 44 nM |  | 4.45 µM | 382 nM | inhibition [7]: Dose-dependent effect; TGI (NCI-H1975 [8]): Dose-dependent effect; inhibition [9]: Dose-dependent effect; Activity (Mus musculus [10]): < 5%; inhibition [11]: 100%; inhibition in vivo at 20 mg/kg/day (NCI-H1975 [5]): 45.3%; inhibition (INH) [12]: Dose-dependent effect; Activity (Mus musculus [13]): Non-Toxic; inhibition in vivo at 50 mg/kg/day (NCI-H1975 [6]): 64.6%; inhibition [14]: Dose-dependent effect; Activity (Mus musculus [15]): Non-Toxic; inhibition (INH) [16]: Dose-dependent effect; inhibition in vivo at 10 mg/kg/day (NCI-H1975 [17]): 39%; inhibition (INH) [18]: Dose-dependent effect
13 | C=CC(=O)Nc1ccccc1Nc1nc(Nc2ccc(CN3CCOCC3)cc2)ncc1Cl | > 40 µM | 15.3 nM | 104 nM | 995 nM | > 800 nM | 2.64 µM | 112 nM | 
14 | C=CC(=O)Nc1ccccc1Nc1nc(Nc2ccc(OCCN3CCOCC3)cc2)ncc1Cl | > 40 µM |  | 240 nM | 524 nM |  | 4.7 µM | 478 nM | 

Source: ChEMBL document CHEMBL4270490, “Synthesis and biological evaluation of morpholine-substituted diphenylpyrimidine derivatives (Mor-DPPYs) as potent EGFR T790M inhibitors with improved activity toward the gefitinib-resistant non-small cell lung cancers (NSCLC)” (Eur J Med Chem, 2017)
